Measurements of several laboratories.
Compare with care: the assays were run in different laboratories.
Target: Tyrosine-protein kinase TXK (TXK, Homo sapiens, UniProt P42681)
Residues used in one study (P42681 1-527): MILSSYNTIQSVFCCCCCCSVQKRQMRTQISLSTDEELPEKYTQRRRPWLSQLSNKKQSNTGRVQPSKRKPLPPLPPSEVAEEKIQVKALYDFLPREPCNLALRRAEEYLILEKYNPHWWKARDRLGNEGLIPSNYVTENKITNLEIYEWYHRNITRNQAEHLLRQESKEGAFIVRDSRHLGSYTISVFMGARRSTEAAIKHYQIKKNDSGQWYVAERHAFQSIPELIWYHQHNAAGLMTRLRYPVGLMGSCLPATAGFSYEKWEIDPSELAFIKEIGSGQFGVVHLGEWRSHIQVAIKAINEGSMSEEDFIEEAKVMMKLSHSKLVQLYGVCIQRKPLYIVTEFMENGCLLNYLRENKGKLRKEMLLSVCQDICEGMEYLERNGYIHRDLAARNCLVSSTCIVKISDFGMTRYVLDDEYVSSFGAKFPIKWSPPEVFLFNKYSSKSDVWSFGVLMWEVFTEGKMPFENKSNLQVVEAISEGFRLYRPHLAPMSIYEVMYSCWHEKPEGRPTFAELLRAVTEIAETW

Compound	assay	conditions	remaining binding [%]
O=C(c1ccc(Nc2ncc(Cl)c(-c3cc4ccccc4s3)n2)cc1)N1CCC(N2CCCC2)CC1	binding, competition with immobilised ligand	1 µM	71
C[C@@H](c1cccc(C#N)c1)n1cc(Cl)cc(C(N)=O)c1=N	binding, competition with immobilised ligand	1 µM	68
C[C@@H](c1ccc(-n2cnc3c(N)ncnc32)cc1)N1CCc2nn(C)c(Cc3ccccc3)c2C1=O	binding, competition with immobilised ligand	0.1 µM	73
C[C@H](NC(=O)c1cnc2n1[C@](C)(Cc1ccc(C#N)cc1)C(=O)N2c1cc(Cl)c(F)c(Cl)c1)C(=O)NC1(c2ccccn2)CC1	binding, competition with immobilised ligand	1 µM	90
F[C@@H]1CCN(c2nccc(-c3cnn4ncccc34)n2)C1	binding	1 µM	73
O=C(NCC1CCOCC1)c1n[nH]cc1NC(=O)c1c(F)cccc1F	binding, competition with immobilised ligand	1 µM	100
Cc1cnn2ncc(-c3ccnc(N(C)C)n3)c2c1	binding	1 µM	100
O=C(NCCCN1CCOCC1)c1ccc(Nc2nccc(-c3cc4ccccc4s3)n2)cc1	binding, competition with immobilised ligand	1 µM	86
CNCc1ccccc1-c1csc([C@H](C)Nc2nc(C)nc3cc(OC)c(OC)cc23)c1	cell-free assay, competition with immobilised ligand	1 µM	100
CCN1CCN(Cc2ccc(C(=O)Nc3ccc(C)c(Oc4ccc5c(c4)CC(=O)N5)c3)cc2C(F)(F)F)CC1	binding, competition with immobilised ligand	1 µM	100
N[C@@H]1CCN(c2nccc(-c3cnn4ncccc34)n2)C1	binding	1 µM	100
CC(=O)c1c(NS(C)(=O)=O)c2cc(-c3ccc(Cl)cc3)c(-c3ccc(Cl)cc3Cl)nc2n(C)c1=O	cell-free assay, competition with immobilised ligand	1 µM	100
CNC(=O)[C@@H]1CC[C@@H](n2c(-c3ccc4cnccc4c3)nc3ccc(C(=O)NCc4cccc(C(N)=O)c4)cc32)C1	binding, competition with immobilised ligand	1 µM	100
CCc1ccccc1C(=O)Nc1n[nH]c2c(C)c(F)c(C3C(C#N)=C(C)N(C)C(C)=C3C#N)cc12	binding, competition with immobilised ligand	1 µM	84
Nc1ncc2c(n1)-c1c([nH]c3ccc(C#CC4CC4)cc13)CCCC2	binding, competition with immobilised ligand	1 µM	99
COc1ccnn2ncc(-c3ccnc(N(C)C)n3)c12	binding	1 µM	100
CCOCCn1cc(C(=O)Nc2ccc(-n3nc(-c4cccnc4)cc3C(F)(F)F)cn2)ccc1=O	binding, competition with immobilised ligand	1 µM	81
C[C@@H]1CCN(c2nccc(-c3cnn4ncccc34)n2)C1	binding	1 µM	100
Cc1c(NC(=O)c2cc(C(N)=O)nc3cc(F)ccc23)c(C(F)(F)F)nn1Cc1ccc(C(C)(C)C)cc1	cell-free assay, competition with immobilised ligand	1 µM	100
FC(F)(F)Oc1cccc(-c2cnc3ccc(-c4ccncc4)nn23)c1	binding, competition with immobilised ligand	5 µM	55
CN(C)c1ncc(F)c(-c2cnn3ncccc23)n1	binding	1 µM	100
O=C(NCCCN1CCOCC1)c1ccc(Nc2ncc(Cl)c(-c3ccc(Cl)s3)n2)cc1	binding, competition with immobilised ligand	1 µM	99
